Measured values published in ChEMBL document CHEMBL1165943, “Design and synthesis of new anticancer pyrimidines with multiple-kinase inhibitory effect” (Bioorg Med Chem, 2010).

Legend:
[1] = target: Myotonin-protein kinase (Homo sapiens) (UniProt Q09013); test: Inhibition of DMPK at 10 uM by HotSpot assay
[2] = target: Mitogen-activated protein kinase 8 (Homo sapiens) (UniProt P45983); test: Inhibition of JNK1 at 10 uM by HotSpot assay
[3] = target: Tyrosine-protein kinase Fyn (Homo sapiens) (UniProt P06241); test: Inhibition of FYN at 10 uM by HotSpot assay
[4] = target: DNA-dependent protein kinase catalytic subunit (Homo sapiens) (UniProt P78527); test: Inhibition of DNA-PK at 10 uM by HotSpot assay
[5] = target: Serine/threonine-protein kinase pim-1 (Homo sapiens) (UniProt P11309); test: Inhibition of PIM1 at 10 uM by HotSpot assay
[6] = target: Tyrosine-protein kinase Lyn (Homo sapiens) (UniProt P07948); test: Inhibition of LYN at 10 uM by HotSpot assay
[7] = target: Ribosomal protein S6 kinase beta-1 (Homo sapiens) (UniProt P23443); test: Inhibition of p70S6K1 at 10 uM by HotSpot assay
[8] = target: Serine/threonine-protein kinase Chk1 (Homo sapiens) (UniProt O14757); test: Inhibition of CHK1 at 10 uM by HotSpot assay
[9] = target: Serine/threonine-protein kinase B-raf (Homo sapiens) (UniProt P15056); test: Inhibition of B-Raf at 10 uM by HotSpot assay
[10] = target: Cyclin-dependent kinase 2/cyclin E1 (Homo sapiens) (UniProt P24864+P24941); test: Inhibition of CDK2/Cyclin E at 10 uM by HotSpot assay; type: protein-complex assay
[11] = target: Focal adhesion kinase 1 (Homo sapiens) (UniProt Q05397); test: Inhibition of PTK2 at 10 uM by HotSpot assay
[12] = target: Homeodomain-interacting protein kinase 1 (Homo sapiens) (UniProt Q86Z02); test: Inhibition of HIPK1 at 10 uM by HotSpot assay
[13] = target: Insulin-like growth factor 1 receptor (Homo sapiens) (UniProt P08069); test: Inhibition of IGF1R at 10 uM by HotSpot assay
[14] = target: Proto-oncogene tyrosine-protein kinase receptor Ret (Homo sapiens) (UniProt P07949); test: Inhibition of RET at 10 uM by HotSpot assay
[15] = target: Mitogen-activated protein kinase 14 (Homo sapiens) (UniProt Q16539); test: Inhibition of p38alpha at 10 uM by HotSpot assay
[16] = target: Fibroblast growth factor receptor 1 (Homo sapiens) (UniProt P11362); test: Inhibition of FGFR1 at 10 uM by HotSpot assay
[17] = target: Platelet-derived growth factor receptor beta (Homo sapiens) (UniProt P09619); test: Inhibition of PDGFRbeta at 10 uM by HotSpot assay
[18] = target: Mitogen-activated protein kinase 1 (Homo sapiens) (UniProt P28482); test: Inhibition of MAPK1 at 10 uM by HotSpot assay
[19] = target: Protein kinase C alpha type (Homo sapiens) (UniProt P17252); test: Inhibition of PKCalpha at 10 uM by HotSpot assay
[20] = target: Macrophage-stimulating protein receptor (Homo sapiens) (UniProt Q04912); test: Inhibition of RON at 10 uM by HotSpot assay
PC-3 [21] = test: Cytotoxicity against human PC3 cells assessed as cell growth at 10 uM after 48 hrs by sulforhodamine B assay; type: functional; details: PC-3, 48 h, read-out: Activity
SK-MEL-28 [22] = test: Cytotoxicity against human SK-MEL-28 cells assessed as cell growth at 0.001 uM after 48 hrs by sulforhodamine B assay; type: functional; details: SK-MEL-28, 48 h, read-out: Activity
PC-3 [23] = test: Cytotoxicity against human PC3 cells assessed as cell growth at 1 uM after 48 hrs by sulforhodamine B assay; type: functional; details: PC-3, 48 h, read-out: Activity
SR [24] = test: Cytotoxicity against human SR cells assessed as cell growth at 100 nM after 48 hrs by sulforhodamine B assay; type: functional; details: read-out: Activity
HCC 2998 = test: Growth inhibition of human HCC2998 cells after 48 hrs by sulforhodamine B assay; type: functional; details: HCC 2998, 48 h
Outline: (§1)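 Cells grown in RPMI 1640 with 5% FBS and 2 mM L-glutamine, seeded at 5,000–40,000 cells/well according to doubling time. After 24 h, time-zero plates are TCA-fixed. Five concentrations (10-fold or ½log dilutions, DMSO stocks) are applied for 48 h at 37 °C, 5% CO₂. Cells are TCA-fixed, SRB-stained and read at 515 nm. IC₅₀ is taken from [(Ti−Tz)/(C−Tz)]×100 = 50.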

MCF7 [25] = test: Cytotoxicity against human MCF7 cells assessed as cell growth at 100 nM after 48 hrs by sulforhodamine B assay; type: functional; details: MCF7, 48 h, read-out: Activity
SR [26] = test: Cytotoxicity against human SR cells assessed as cell growth at 10 uM after 48 hrs by sulforhodamine B assay; type: functional; details: read-out: Activity
[27] = Cytotoxicity against human […] cells assessed as cell growth at 10 uM after 48 hrs by sulforhodamine B assay; type: functional; details: read-out: Activity
HOP-92 [28] = test: Cytotoxicity against human HOP92 cells assessed as cell growth at 1 uM after 48 hrs by sulforhodamine B assay; type: functional; details: HOP-92, 48 h, read-out: Activity
SK-MEL-28 [29] = test: Cytotoxicity against human SK-MEL-28 cells assessed as cell growth at 10 uM after 48 hrs by sulforhodamine B assay; type: functional; details: SK-MEL-28, 48 h, read-out: Activity
HOP-92 [30] = test: Cytotoxicity against human HOP92 cells assessed as cell growth at 100 nM after 48 hrs by sulforhodamine B assay; type: functional; details: HOP-92, 48 h, read-out: Activity
NCI-H226 = test: Growth inhibition of human NCI-H226 cells after 48 hrs by sulforhodamine B assay; type: functional; details: NCI-H226, 48 h; outline: as §1
[31] = Growth inhibition of human RPMI8266 cells after 48 hrs by sulforhodamine B assay; type: functional; outline: as §1
CCRF-CEM [32] = test: Cytotoxicity against human CCRF-CEM cells assessed as cell growth at 1 uM after 48 hrs by sulforhodamine B assay; type: functional; details: read-out: Activity
CCRF-CEM [33] = test: Cytotoxicity against human CCRF-CEM cells assessed as cell growth at 100 nM after 48 hrs by sulforhodamine B assay; type: functional; details: read-out: Activity
SR [34] = test: Cytotoxicity against human SR cells assessed as cell growth at 0.001 uM after 48 hrs by sulforhodamine B assay; type: functional; details: read-out: Activity
[35] = Cytotoxicity against human RPMI8266 cells assessed as cell growth at 0.01 uM after 48 hrs by sulforhodamine B assay; type: functional; details: read-out: Activity
MCF7 [36] = test: Cytotoxicity against human MCF7 cells assessed as cell growth at 10 uM after 48 hrs by sulforhodamine B assay; type: functional; details: MCF7, 48 h, read-out: Activity
NCI-H23 = test: Cytotoxicity against human NCI-H23 cells assessed as cell growth at 100 nM after 48 hrs by sulforhodamine B assay; type: functional; details: NCI-H23, 48 h, read-out: Activity
HOP-92 [37] = test: Cytotoxicity against human HOP92 cells assessed as cell growth at 0.01 uM after 48 hrs by sulforhodamine B assay; type: functional; details: HOP-92, 48 h, read-out: Activity
[38] = read-out: LC50 (the source's name)

Sequence of Insulin-like growth factor 1 receptor (Homo sapiens) (P08069 31-736 limits assumed): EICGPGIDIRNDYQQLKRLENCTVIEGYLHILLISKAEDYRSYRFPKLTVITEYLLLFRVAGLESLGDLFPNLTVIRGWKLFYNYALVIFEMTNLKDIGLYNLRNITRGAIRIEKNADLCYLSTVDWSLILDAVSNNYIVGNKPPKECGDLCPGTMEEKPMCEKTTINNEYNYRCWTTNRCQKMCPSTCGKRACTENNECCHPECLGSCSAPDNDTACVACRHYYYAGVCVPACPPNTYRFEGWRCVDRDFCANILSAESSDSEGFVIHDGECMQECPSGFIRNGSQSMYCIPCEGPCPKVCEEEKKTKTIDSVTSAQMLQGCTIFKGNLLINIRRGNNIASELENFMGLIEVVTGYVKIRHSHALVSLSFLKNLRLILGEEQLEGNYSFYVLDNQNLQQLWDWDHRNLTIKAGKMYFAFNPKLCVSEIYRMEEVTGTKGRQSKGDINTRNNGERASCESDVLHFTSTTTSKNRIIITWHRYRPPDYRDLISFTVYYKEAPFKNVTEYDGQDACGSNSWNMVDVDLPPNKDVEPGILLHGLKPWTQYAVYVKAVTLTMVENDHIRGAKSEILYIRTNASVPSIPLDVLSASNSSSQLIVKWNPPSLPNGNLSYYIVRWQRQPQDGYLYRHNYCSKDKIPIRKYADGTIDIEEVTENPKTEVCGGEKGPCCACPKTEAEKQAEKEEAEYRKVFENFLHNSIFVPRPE
Sequence of Insulin-like growth factor 1 receptor (Homo sapiens) (P08069 741-1367 limits assumed): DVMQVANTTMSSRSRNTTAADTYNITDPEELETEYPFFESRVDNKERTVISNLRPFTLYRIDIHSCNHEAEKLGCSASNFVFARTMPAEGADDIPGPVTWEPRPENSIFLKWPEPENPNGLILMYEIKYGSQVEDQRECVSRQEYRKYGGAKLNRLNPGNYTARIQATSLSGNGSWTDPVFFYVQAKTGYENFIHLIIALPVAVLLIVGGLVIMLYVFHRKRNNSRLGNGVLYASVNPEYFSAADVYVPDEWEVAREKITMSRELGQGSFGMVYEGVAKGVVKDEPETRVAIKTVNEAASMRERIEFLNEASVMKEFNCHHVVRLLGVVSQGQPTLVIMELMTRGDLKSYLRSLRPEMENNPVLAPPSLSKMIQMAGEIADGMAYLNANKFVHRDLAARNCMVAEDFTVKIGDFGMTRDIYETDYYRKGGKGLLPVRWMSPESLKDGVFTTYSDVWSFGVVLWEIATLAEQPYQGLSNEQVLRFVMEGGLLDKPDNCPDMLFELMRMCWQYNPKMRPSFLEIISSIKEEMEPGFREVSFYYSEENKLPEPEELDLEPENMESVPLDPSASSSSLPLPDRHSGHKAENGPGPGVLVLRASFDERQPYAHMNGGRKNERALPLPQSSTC
Sequence of Proto-oncogene tyrosine-protein kinase receptor Ret (Homo sapiens) (P07949 whole entry): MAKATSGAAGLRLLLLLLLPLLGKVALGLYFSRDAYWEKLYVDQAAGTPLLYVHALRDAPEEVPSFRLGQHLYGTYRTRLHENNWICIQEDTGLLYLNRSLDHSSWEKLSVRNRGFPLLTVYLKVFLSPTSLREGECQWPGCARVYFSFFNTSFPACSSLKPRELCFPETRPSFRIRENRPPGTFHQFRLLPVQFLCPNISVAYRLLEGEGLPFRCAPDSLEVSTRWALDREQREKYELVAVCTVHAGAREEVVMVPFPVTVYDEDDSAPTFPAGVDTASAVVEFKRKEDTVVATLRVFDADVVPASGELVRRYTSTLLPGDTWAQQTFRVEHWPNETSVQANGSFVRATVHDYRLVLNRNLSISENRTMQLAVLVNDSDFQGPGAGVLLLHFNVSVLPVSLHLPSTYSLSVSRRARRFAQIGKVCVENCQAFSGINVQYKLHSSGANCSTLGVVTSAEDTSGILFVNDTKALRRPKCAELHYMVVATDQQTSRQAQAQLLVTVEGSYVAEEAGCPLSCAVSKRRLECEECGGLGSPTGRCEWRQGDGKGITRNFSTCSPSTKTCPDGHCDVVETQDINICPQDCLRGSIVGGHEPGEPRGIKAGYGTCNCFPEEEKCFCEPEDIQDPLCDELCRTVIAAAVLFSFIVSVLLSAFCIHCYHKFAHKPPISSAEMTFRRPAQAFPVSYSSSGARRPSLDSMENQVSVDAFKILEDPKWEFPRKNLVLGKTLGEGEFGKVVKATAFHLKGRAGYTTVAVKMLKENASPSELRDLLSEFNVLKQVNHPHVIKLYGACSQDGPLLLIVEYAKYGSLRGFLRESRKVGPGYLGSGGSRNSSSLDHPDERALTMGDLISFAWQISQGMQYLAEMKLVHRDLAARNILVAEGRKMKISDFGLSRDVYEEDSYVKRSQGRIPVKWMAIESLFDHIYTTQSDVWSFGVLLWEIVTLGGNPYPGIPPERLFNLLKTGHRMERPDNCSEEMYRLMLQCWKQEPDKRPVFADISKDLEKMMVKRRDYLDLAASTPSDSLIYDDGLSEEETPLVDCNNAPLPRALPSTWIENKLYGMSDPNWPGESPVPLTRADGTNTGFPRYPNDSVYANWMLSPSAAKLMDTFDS
Sequence of Serine/threonine-protein kinase pim-1 (Homo sapiens) (P11309 whole entry, looked up): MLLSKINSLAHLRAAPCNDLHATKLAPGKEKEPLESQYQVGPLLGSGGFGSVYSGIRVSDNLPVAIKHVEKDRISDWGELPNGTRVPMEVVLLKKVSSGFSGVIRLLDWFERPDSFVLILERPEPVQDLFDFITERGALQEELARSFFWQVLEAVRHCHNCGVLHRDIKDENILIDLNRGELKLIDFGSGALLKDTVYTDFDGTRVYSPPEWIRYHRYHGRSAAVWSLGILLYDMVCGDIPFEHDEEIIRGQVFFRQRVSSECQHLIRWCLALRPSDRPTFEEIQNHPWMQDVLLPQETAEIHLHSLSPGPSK
Sequence of Tyrosine-protein kinase Fyn (Homo sapiens) (P06241 2-537 limits assumed): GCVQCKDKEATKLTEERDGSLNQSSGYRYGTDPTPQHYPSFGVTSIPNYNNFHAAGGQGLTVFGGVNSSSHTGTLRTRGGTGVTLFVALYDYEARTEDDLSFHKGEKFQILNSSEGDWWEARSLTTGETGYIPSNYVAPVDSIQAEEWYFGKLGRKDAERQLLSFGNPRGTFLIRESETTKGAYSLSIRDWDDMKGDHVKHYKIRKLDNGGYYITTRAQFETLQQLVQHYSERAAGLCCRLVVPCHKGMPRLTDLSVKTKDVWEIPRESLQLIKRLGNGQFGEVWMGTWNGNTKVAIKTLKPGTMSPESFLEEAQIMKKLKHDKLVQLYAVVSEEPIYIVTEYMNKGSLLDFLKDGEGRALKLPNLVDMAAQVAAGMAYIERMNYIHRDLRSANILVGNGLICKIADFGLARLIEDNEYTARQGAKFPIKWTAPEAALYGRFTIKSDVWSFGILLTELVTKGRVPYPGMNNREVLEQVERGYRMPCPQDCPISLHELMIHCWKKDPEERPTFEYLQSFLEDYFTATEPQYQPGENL
Sequence of Mitogen-activated protein kinase 8 (Homo sapiens) (P45983 whole entry): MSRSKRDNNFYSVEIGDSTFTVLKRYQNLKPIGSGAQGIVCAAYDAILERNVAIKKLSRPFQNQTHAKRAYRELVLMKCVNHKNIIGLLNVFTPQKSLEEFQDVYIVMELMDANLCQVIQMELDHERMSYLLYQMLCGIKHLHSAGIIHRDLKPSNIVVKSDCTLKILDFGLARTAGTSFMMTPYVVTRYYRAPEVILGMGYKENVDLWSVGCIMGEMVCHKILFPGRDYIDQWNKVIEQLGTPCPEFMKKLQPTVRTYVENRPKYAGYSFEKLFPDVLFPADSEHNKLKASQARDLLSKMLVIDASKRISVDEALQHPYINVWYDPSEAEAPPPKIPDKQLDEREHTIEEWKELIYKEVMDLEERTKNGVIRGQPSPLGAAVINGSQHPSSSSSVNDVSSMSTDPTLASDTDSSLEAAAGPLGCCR
Sequence of Mitogen-activated protein kinase 1 (Homo sapiens) (P28482 whole entry): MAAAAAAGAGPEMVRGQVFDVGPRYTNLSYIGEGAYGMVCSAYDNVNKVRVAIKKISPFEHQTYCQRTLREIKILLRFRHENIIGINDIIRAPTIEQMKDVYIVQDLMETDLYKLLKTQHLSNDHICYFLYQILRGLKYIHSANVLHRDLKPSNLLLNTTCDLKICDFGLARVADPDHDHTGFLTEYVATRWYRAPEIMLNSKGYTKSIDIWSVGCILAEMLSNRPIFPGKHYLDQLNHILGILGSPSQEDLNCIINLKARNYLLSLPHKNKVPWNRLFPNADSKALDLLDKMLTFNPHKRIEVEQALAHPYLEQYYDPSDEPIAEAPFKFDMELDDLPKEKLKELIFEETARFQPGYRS

Compound: CC(=O)Nc1cccc(-c2ccc(-c3ccnc(NC(=O)Nc4cc(C(F)(F)F)cc(C(F)(F)F)c4)n3)cn2)c1.Cl
- inhibition [1]: < 50%
- inhibition [2]: < 50%
- inhibition [3]: 50%
- inhibition [4]: < 50%
- inhibition [5]: 60%
- inhibition [6]: < 50%
- inhibition [7]: < 50%
- inhibition [8]: < 50%
- inhibition [9]: < 50%
- inhibition [10]: < 50%
- inhibition [11]: < 50%
- inhibition [12]: < 50%
- inhibition [13]: < 50%
- inhibition [14]: < 50%
- inhibition [15]: < 50%
- inhibition [16]: < 50%
- inhibition [17]: < 50%
- inhibition [18]: < 50%
- inhibition [19]: < 50%
- inhibition [20]: < 50%

Compound: CC(=O)c1ccccc1-c1ccc(-c2ccnc(NC(=O)Nc3cc(N4CCOCC4)cc(C(F)(F)F)c3)n2)cn1
- growth at 10 µM (PC-3 [21]): 91%
- growth at 0.001 µM (SK-MEL-28 [22]): 100%
- growth at 1 µM (PC-3 [23]): 78%
- growth at 0.1 µM (SR [24]): 74%
- GI50 (HCC 2998): > 100 µM
- TGI (HCC 2998): > 100 µM
- CC50 (HCC 2998; [38]): > 100 µM
- growth at 0.1 µM (MCF7 [25]): 100%
- growth at 10 µM (SR [26]): 107%
- growth at 10 µM [27]: 89%
- growth at 1 µM (HOP-92 [28]): -2%
- growth at 10 µM (SK-MEL-28 [29]): 93%
- growth at 0.1 µM (HOP-92 [30]): 91%
- GI50 (NCI-H226): > 100 µM
- TGI (NCI-H226): > 100 µM
- CC50 (NCI-H226; [38]): > 100 µM
- GI50 [31]: > 100 µM
- TGI [31]: > 100 µM
- CC50 [31, 38]: > 100 µM
- growth at 1 µM (CCRF-CEM [32]): 93%
- growth at 0.1 µM (CCRF-CEM [33]): 87%
- growth at 0.001 µM (SR [34]): 94%
- growth at 0.01 µM [35]: 104%
- growth at 10 µM (MCF7 [36]): 70%
- growth at 0.1 µM (NCI-H23): 83%
- growth at 0.01 µM (HOP-92 [37]): 102%
